TRPC6 inhibitor: mouse TRPC6 channel inhibitors, primary screen, cell-based, HEK293, membrane potential dye. ACh-evoked depolarization; hits give low values. B-score at 10 µM. hit rate 1.1% among 310,000;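 active means B-score under library mean minus 3 SD, initial fluorescence not abnormally high, positive integrated signal ratio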;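 further: B-score derived from integrated fluorescence ratio over the kinetic read; more negative B-score means stronger inhibition of depolarization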
TRPC4 inh: inhibitors of mouse TRPC4 channel, primary screen, Fluo4 calcium, HEK293 TRPC4beta/mu-opioid cells; AID 2247, 2010; DAMGO-evoked Fluo4 calcium flux; hits give low values; Short transient receptor potential channel 4 (Mus musculus), Q9QUQ5; B-score at 10 µM; hit rate 0.39% among 300,000;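 active means B-score over 3 SD under the library average, no early fluorescence shift, positive overall ratio signal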
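Signal: kinetic Fluo4 fluorescence imaging of calcium influx. Material: stable TRPC4beta/mu-opioid receptor HEK293 cells. Probe or stimulus: DAMGO in two steps, submaximal then maximal.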
TRPC4 PAM: positive allosteric modulators of TRPC4, primary screen, cell-based, mouse TRPC4beta, HEK293 mu-opioid, Fluo-4 calcium. hit rate 0.42% among 310,000. B-score at 10 µM. DAMGO EC20, Fluo-4 Ca2+ flux; hits give high values;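 active means B-score of calcium response area above 5 SD of library B-scores, with initial fluorescence ratio within 5 SD of library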;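 further: B-score of integrated fluorescence ratio over time as area under calcium response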
TRPC4 agonist: activators of mouse TRPC4 channel, primary screen, Fluo4 calcium, HEK293 TRPC4beta/mu-opioid cells; B-score at 10 µM; hit rate 0.49% among 310,000; Fluo4 calcium fluorescence; hits give high values; AID 2237, 2010;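 active means B-score above 5 SD of library B-scores, and initial fluorescence ratio not above library mean plus 5 SD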;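 further: positive B-score marks a calcium rise read as TRPC4 activation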
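Assay system: HEK293 stable line with TRPC4beta plus mu-opioid receptor; schedule: 45 min room-temperature Fluo4 loading, 110 s read; technique: kinetic Fluo4 calcium fluorescence; evaluation: integrated baseline-normalised fluorescence ratio, converted to per-well B score; controls: buffer (low) and maximal DAMGO (high)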
TRPC6 act: mouse TRPC6 channel activators, primary screen, cell-based, HEK293, membrane potential dye | Short transient receptor potential channel 6 (Mus musculus), Q61143 | hit rate 0.13% among 310,000 | HEK293-TRPC6 membrane potential dye fluorescence; hits give high values | B-score at 10 µM | AID 2550, 2010;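 active means B-score of the integrated fluorescence ratio above library mean plus 3 SD, and starting fluorescence ratio within library mean plus 5 SD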;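 further: higher score means more depolarization so channel activation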
* hit, by the source's call; i = inactive. Compounds with a hit are over-represented: about 2.3% of the library has one in this group of screens.

SMILES	TRPC6 inhibitor	TRPC4 inh	TRPC4 PAM	TRPC4 agonist	TRPC6 act
CCCC(=O)NC(Oc1ccc(C(C)=O)cc1)C(Cl)(Cl)Cl (centres undefined)	i	i	i	i	i
CCOC(=O)C1(CCOc2ccccc2)CCN(Cc2ccccc2OC)CC1	i	i	i	i	i
C=CCOC(=O)C1=C(C)OC(N)=C(C#N)[C@@]12C(=O)N(CC(N)=O)c1ccccc12	i	i	22*	i	i
Cc1ccc(-c2cc(-c3ccc(C)cc3)[n+](-c3ccc(C(=O)[O-])cc3)c(-c3ccc(C)cc3)c2)cc1	i	i	i	60*	i
COc1ccc2c(CCN)c[nH]c2c1	i	i	i	81*	i
Cc1ccc(C)c(-n2c(C)nc3ccccc3c2=O)c1	i	i	i	i	i
CC/C(=C\C=C\[C@@H]1C=C[C@@H]2CCC[C@H]2[C@@H]1C(=O)c1ccc[nH]1)[C@@H]1O[C@@H]([C@@H](C)C(=O)O)CC[C@@H]1C	i	i	i	67*	i
CN[C@H]1C[C@H]2O[C@@](C)([C@H]1OC)n1c3ccccc3c3c4c(c5c6ccccc6n2c5c31)C(=O)NC4	-5.8*	i	27*	i	i
COc1ccc(OC)c(N2Cc3ccccc3C2=N)c1	i	-7*	i	i	i
CCOP(=O)(Cc1ccccc1)OCC	i	i	i	i	i
COc1ccc(CN2CCN(C(=O)Cc3ccccc3)CC2)cc1Br	i	i	i	i	i
Cc1ccc2[nH]c(=S)n(-c3cccnc3)c(=O)c2c1	i	i	i	i	i
O=C(/C=C/c1ccccc1)NCCc1cnc[nH]1	i	i	i	i	i
S=C(NC1CCCCC1)N1CCC(c2cnc[nH]2)CC1	i	i	i	i	i
CCN1CCN(Cc2cc(Br)ccc2O)CC1	i	i	23*	i	i
C=C(C)[C@@]12OC3(c4ccccc4)O[C@@H]1C1[C@@H]4O[C@]4(CO)[C@@H](O)[C@]4(O)C(=O)C(C)=C[C@H]4[C@@]1(O3)[C@H](C)[C@H]2OC(=O)/C=C/C=C/c1ccccc1 (some centres undefined)	i	-6*	i	i	i
COc1ccc(CC2c3cc(OC)c(OC)cc3CCN2C)cc1OC (centres undefined)	i	i	i	i	i
O=C(c1cccc2ccccc12)C1CCCN(C2CCC2)C1 (centres undefined)	i	i	10*	i	i
COc1ccc(CNCCc2ccc(Cl)cc2)c(OC)c1OC	i	i	i	62*	i
O=C(Nc1ccccc1F)OC1CN2CCC1CC2 (centres undefined)	i	i	i	i	i
CCOc1ccc(NC2=NCCCS2)cc1	i	i	i	i	i
COc1ccc(CN2CCN(C(=O)Cc3ccccc3)CC2)c(OC)c1	i	i	i	i	i
c1cc(C2N3CCCN2CC3)ccn1 (centres undefined)	i	i	i	i	i
COc1ccc2c(c1O)C13CCN(C)C(C2)C1CCC(=O)C3 (centres undefined)	i	i	i	93*	i
CCOc1ccc(-c2c(C)n(-c3ccc(OCC)cc3)c3[n+]2CCCCC3)cc1	-9.4*	i	i	i	13*
CN(C)C=C1C(=O)N(C2CCCCC2)C(=O)N(C2CCCCC2)C1=O	i	i	i	95*	i
O=C(Nc1ccccc1Cl)OC1CN2CCC1CC2 (centres undefined)	i	i	25*	i	i
COc1ccc(CC(C)NCCC(c2ccccc2)c2ccccc2)cc1 (centres undefined)	i	i	i	i	i
Cn1nccc1C(=O)N1CCC2(CC1)OCCO2	i	i	i	i	i
